What all share (type): cell-based
The subject of data set [1] is MDA-MB-231 (human breast cancer) cells. The data set is described as follows: MTT cell viability assay, MDA-MB-231. The conditions noted are these: for inhibition at 25 µM: MDA-MB-231. In a few lines: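 MDA-MB-231 cells were grown as a monolayer in DMEM with 10% heat-inactivated FBS and 1% penicillin-streptomycin at 37 °C in humidified CO2, subcultured every third day with trypsin-EDTA, and used before passage 8. Cells were exposed 72 h to 10, 25 and 50 μM. Medium was removed, MTT added for 3 h at 37 °C, formazan dissolved in DMSO and read at 595 nm. Viability is relative to untreated control, triplicates, ±SD. IC50 comes from the viability-versus-concentration plot.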

The subject of data set [2] is MCF-7 breast cancer cells. Nature of the data set: MTT cell viability assay, MCF-7. Conditions: Homo sapiens; for inhibition at 25 µM: MCF7; for IC50: MCF7, 72 h, read-out: IC50 against MCF-7 breast cancer cells line. In outline: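 After medium removal, MTT was added for 3 h at 37 °C in CO2, formazan dissolved in DMSO and absorbance read at 595 nm. Viability is relative to untreated cells, triplicates, n = 3, ±SD. IC50 comes from plotting percent viability against concentration.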

The subject of the next data set is MDA-MB-453 cells. Nature of the data set: MTT cell viability assay, MDA-MB-453. Conditions: for IC50 against MDA-MB-453 cells: tested at 1, 10 and 25 μM. In outline:
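MDA-MB-453 (HER2-positive) cells were exposed to test compound at 1, 10 and 25 μM for 72 h. After medium removal, MTT was added for 3 h at 37 °C in CO2. Formazan was dissolved in DMSO and absorbance read at 595 nm. Percent viable cells are relative to untreated control cells.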

Data set [3] is described as follows: MTT cell viability assay, normal MCF-10A cells. The conditions noted are these: human, MCF-10A normal mammary epithelial cells. In a few lines: (§1)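 Normal mammary epithelial MCF-10A cells were exposed to test compound at 25, 50 and 100 μM for 72 h. Cells were then given MTT after medium removal, 3 h at 37 °C in CO2. Formazan was dissolved in DMSO and absorbance read at 595 nm. Viability is expressed as percent of untreated control cells.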

Data set [4] relates to normal mammary epithelial MCF-10A cells. The data set is described as follows: MTT cell viability assay, normal MCF-10A cells. Conditions: tested at 25, 50 and 100 μM. In a few lines: as §1
Where [5] appears, read: MDA-MB-231, 72 h, read-out: Cell viability (%) ±SD.
The mark [6] stands for this setting: MCF7, read-out: Cell viability (%) ±SD.
[7] abbreviates: Homo sapiens, MDA-MB-453, read-out: Cell viability (%) ±SD.

As for `COc1ccc(-c2cc(=O)n3c(ccn3Cc3cn([C@H]4O[C@@H](COC(C)=O)[C@H](OC(C)=O)[C@@H](OC(C)=O)[C@@H]4OC(C)=O)nn3)n2)cc1` (stereo in doubt) [Compound 23, (2S,3S,4R,5S,6S)-2-(Acetoxymethyl)-6-(4-((5-(4-methoxyphenyl)-7-oxopyrazolo[1,5-a]pyrimidin-1(7H)-yl)methyl)-1H-1,2,3-triazol-1-yl)tetrahydro-2H-pyran-3,4,5-triyl triacetate], the inhibition at 25 µM in data set [1] is around 50%. In data set [1] (setting [5]), the viability at 10 µM was 65.1 ± 8.53%, the viability at 25 µM is 49 ± 9.19% and the viability at 50 µM was 34.3 ± 5.29%. In addition, in data set [2], the inhibition at 25 µM is around 50% and the concentration for half-maximal inhibition (IC50) amounted to 9.24 µM. Also, in data set [2] (setting [6]), the viability at 1 µM worked out at 66.7 ± 1.18%, the viability at 10 µM turned out to be 40.3 ± 3.6% and the viability at 25 µM was determined as 31.7 ± 4%. Besides, in the data set on MDA-MB-453 cells (setting [7]), the viability at 1 µM is 80.6 ± 8%, the viability at 10 µM worked out at 88.4 ± 5.4% and the viability at 25 µM amounted to 77.1 ± 5.7%. The “IC50 against MDA-MB-453 cells” value with MDA-MB-453 cells is listed as “did not reach up to IC50 value”. Further, in data set [3], the viability at 72 h, 25 µM was found to be 88.6 ± 1.5%; the viability at 72 h, 50 µM worked out at 86.3 ± 2.9%; the viability at 72 h, 100 µM was 84.2 ± 3%. Moreover, the “growth inhibitory activity against normal breast epithelial cell (MCF-10A)” value (shortened to “growth inhibitory activity”) in data set [4] was “none of these compounds did have any growth inhibitory activity”.
With `CC(=O)OC[C@@H]1O[C@H](n2cc(Cn3ccc4nc(-c5ccc(F)cc5)cc(=O)n43)nn2)[C@@H](OC(C)=O)[C@H](OC(C)=O)[C@H]1OC(C)=O` (stereo in doubt) [Compound 26, (2S,3S,4R,5S,6S)-2-(Acetoxymethyl)-6-(4-((5-(4-fluorophenyl)-7-oxopyrazolo[1,5-a]pyrimidin-1(7H)-yl)methyl)-1H-1,2,3-triazol-1-yl)tetrahydro-2H-pyran-3,4,5-triyl triacetate], the inhibition at 25 µM in data set [1] is around 50%. Also, in data set [1] (setting [5]), the viability at 10 µM was found to be 76.6 ± 9.76%, the viability at 25 µM came out at 60 ± 8.47% and the viability at 50 µM was 54.6 ± 5.61%. In data set [2], the inhibition at 25 µM is around 50% and the IC50 was determined as 26.6 µM. For the same molecule, in data set [2] (setting [6]), the viability at 1 µM stood at 80 ± 4.5%, the viability at 10 µM was determined as 65.8 ± 1.8% and the viability at 25 µM was determined as 52.8 ± 3%. In addition, in the data set on MDA-MB-453 cells (setting [7]), the viability at 1 µM worked out at 87.8 ± 3.2%, the viability at 10 µM came to 84.2 ± 11.5% and the viability at 25 µM stood at 66.3 ± 5.8%. The “IC50 against MDA-MB-453 cells” value in the data set on MDA-MB-453 cells is on record as “did not reach up to IC50 value”. For the same molecule, in data set [3], the viability at 72 h, 25 µM came out at 87.8 ± 2.8%; the viability at 72 h, 50 µM turned out to be 85.6 ± 0.7%; the viability at 72 h, 100 µM was 82 ± 1.5%. In addition, the “growth inhibitory activity” value in data set [4] is recorded as “none of these compounds did have any growth inhibitory activity”.
In data set [1], `CC(=O)OC[C@@H]1O[C@H](n2cc(Cn3ccc4nc(-c5ccc6c(c5)OCO6)cc(=O)n43)nn2)[C@@H](OC(C)=O)[C@H](OC(C)=O)[C@H]1OC(C)=O` (stereo in doubt) [Compound 30, (2S,3S,4R,5S,6S)-2-(Acetoxymethyl)-6-(4-((5-(benzo[d][1,3]dioxol-5-yl)-7-oxopyrazolo[1,5-a]pyrimidin-1(7H)-yl)methyl)-1H-1,2,3-triazol-1-yl)tetrahydro-2H-pyran-3,4,5-triyl triacetate] gave an inhibition at 25 µM of around 50%. Moreover, in data set [1] (setting [5]), the viability at 10 µM was 86.6 ± 3.36%, the viability at 25 µM worked out at 55.2 ± 7.06% and the viability at 50 µM was 42.8 ± 5.04%. Further, in data set [2], the inhibition at 25 µM is around 50% and the IC50 worked out at 18.5 µM. Further, in data set [2] (setting [6]), the viability at 1 µM was determined as 78.2 ± 2.6%, the viability at 10 µM was determined as 57.7 ± 2.4% and the viability at 25 µM amounted to 42.3 ± 7.6%. Further, in the data set with MDA-MB-453 cells (setting [7]), the viability at 1 µM turned out to be 99.2 ± 8.1%, the viability at 10 µM was 74.8 ± 1.5% and the viability at 25 µM worked out at 61.4 ± 3.2%. Also, in the data set on MDA-MB-453 cells, the “IC50 against MDA-MB-453 cells” value is reported as “did not reach up to IC50 value”. For the same molecule, in data set [3], the viability at 72 h, 25 µM is 86.8 ± 5.3%; the viability at 72 h, 50 µM is 84.8 ± 3%; the viability at 72 h, 100 µM was found to be 78.5 ± 3.4%. For the same molecule, the “growth inhibitory activity” value in data set [4] is “none of these compounds did have any growth inhibitory activity”.
The molecule `CC(=O)OC[C@@H]1O[C@H](n2cc(Cn3ccc4nc(-c5ccc(Br)cc5)cc(=O)n43)nn2)[C@@H](OC(C)=O)[C@H](OC(C)=O)[C@@H]1OC(C)=O` (stereo in doubt) [Compound 33, (2S,3R,4R,5S,6S)-2-(Acetoxymethyl)-6-(4-((5-(4-bromophenyl)-7-oxopyrazolo[1,5-a]pyrimidin-1(7H)-yl)methyl)-1H-1,2,3-triazol-1-yl)tetrahydro-2H-pyran-3,4,5-triyl triacetate] came in with an inhibition at 25 µM in data set [1] of around 50%. Also, in data set [1] (setting [5]), the viability at 10 µM worked out at 66.7 ± 8.23%, the viability at 25 µM is 63.3 ± 6.32% and the viability at 50 µM came out at 47 ± 4.91%. For the same molecule, in data set [2], the inhibition at 25 µM was around 50% and the IC50 worked out at 7.32 µM. For the same molecule, in data set [2] (setting [6]), the viability at 1 µM came out at 67 ± 4.7%, the viability at 10 µM was found to be 35 ± 2.5% and the viability at 25 µM came to 25 ± 2.9%. Besides, in the data set with MDA-MB-453 cells (setting [7]), the viability at 1 µM was 88.8 ± 5.2%, the viability at 10 µM was determined as 78.3 ± 4.7% and the viability at 25 µM was found to be 67.6 ± 5.3%. In the data set on MDA-MB-453 cells, the “IC50 against MDA-MB-453 cells” value was “did not reach up to IC50 value”. For the same molecule, in data set [3], the viability at 72 h, 25 µM was 99.6 ± 2.2%; the viability at 72 h, 50 µM turned out to be 87.6 ± 1.7%; the viability at 72 h, 100 µM stood at 81.4 ± 2.6%. Further, the “growth inhibitory activity” value in data set [4] is given as “none of these compounds did have any growth inhibitory activity”.
As to `CC(=O)OC[C@H]1O[C@H](n2cc(Cn3ccc4nc(-c5ccc(F)cc5)cc(=O)n43)nn2)[C@@H](OC(C)=O)[C@@H](OC(C)=O)[C@@H]1OC(C)=O` [Compound 44, (2R,3R,4S,5S,6S)-2-(Acetoxymethyl)-6-(4-((5-(4-fluorophenyl)-7-oxopyrazolo[1,5-a]pyrimidin-1(7H)-yl)methyl)-1H-1,2,3-triazol-1-yl)tetrahydro-2H-pyran-3,4,5-triyl triacetate], in data set [1] (setting [5]), the viability at 10 µM was found to be 98.4 ± 3.62%, the viability at 25 µM worked out at 90.1 ± 6.77% and the viability at 50 µM worked out at 89.6 ± 6.27%.
In the case of `CC(=O)OC[C@H]1O[C@H](n2cc(Cn3ccc4nc(-c5ccc(C(F)(F)F)cc5)cc(=O)n43)nn2)[C@@H](OC(C)=O)[C@@H](OC(C)=O)[C@@H]1OC(C)=O` [Compound 45, (2R,3R,4S,5S,6S)-2-(Acetoxymethyl)-6-(4-((7-oxo-5-(4-(trifluoromethyl)phenyl)pyrazolo[1,5-a]pyrimidin-1(7H)-yl)methyl)-1H-1,2,3-triazol-1-yl)tetrahydro-2H-pyran-3,4,5-triyl triacetate], in data set [1] (setting [5]), the viability at 10 µM was found to be 96.8 ± 5.85%, the viability at 25 µM was found to be 91.1 ± 6% and the viability at 50 µM stood at 87 ± 1.1%.
In the case of `CC(=O)OC[C@H]1O[C@H](n2cc(Cn3ccc4nc(-c5ccc(C(C)C)cc5)cc(=O)n43)nn2)[C@@H](OC(C)=O)[C@@H](OC(C)=O)[C@@H]1OC(C)=O` [Compound 46, (2R,3R,4S,5S,6S)-2-(Acetoxymethyl)-6-(4-((5-(4-isopropylphenyl)-7-oxopyrazolo[1,5-a]pyrimidin-1(7H)-yl)methyl)-1H-1,2,3-triazol-1-yl)tetrahydro-2H-pyran-3,4,5-triyl triacetate], in data set [1] (setting [5]), the viability at 10 µM was 80.6 ± 4.7%, the viability at 25 µM is 75.5 ± 4.44% and the viability at 50 µM was found to be 83.5 ± 7.27%.
For `CC(=O)OC[C@H]1O[C@H](n2cc(Cn3ccc4nc(-c5ccc6ccccc6c5)cc(=O)n43)nn2)[C@@H](OC(C)=O)[C@@H](OC(C)=O)[C@@H]1OC(C)=O` [Compound 47, (2R,3R,4S,5S,6S)-2-(Acetoxymethyl)-6-(4-((5-(naphthalen-2-yl)-7-oxopyrazolo[1,5-a]pyrimidin-1(7H)-yl)methyl)-1H-1,2,3-triazol-1-yl)tetrahydro-2H-pyran-3,4,5-triyl triacetate] the same measures were 102 ± 9.28%, 89.8 ± 2.22% and 81.5 ± 5.45%.
Take `CC(=O)OC[C@H]1O[C@H](n2cc(Cn3ccc4nc(-c5ccc6c(c5)OCO6)cc(=O)n43)nn2)[C@@H](OC(C)=O)[C@@H](OC(C)=O)[C@@H]1OC(C)=O` [Compound 48, (2R,3R,4S,5S,6S)-2-(Acetoxymethyl)-6-(4-((5-(benzo[d][1,3]dioxol-5-yl)-7-oxopyrazolo[1,5-a]pyrimidin-1(7H)-yl)methyl)-1H-1,2,3-triazol-1-yl)tetrahydro-2H-pyran-3,4,5-triyl triacetate]: in data set [1] (setting [5]), the viability at 10 µM was determined as 96.5 ± 4.91%, the viability at 25 µM turned out to be 93.3 ± 3.6% and the viability at 50 µM came to 92.9 ± 9.08%.
Regarding `CC1=CC(=O)c2ccccc2C1=O` [Menadione, menadione, reference compound], in data set [1] (setting [5]), the viability at 20 µM worked out at 23.8 ± 5.7%.
Take `COCCn1c2c([n+](Cc3cnccn3)c1C)C(=O)c1ccccc1C2=O` [YM155, reference compound]: the values for the viability at 0.02 µM (in data set [1] (setting [5]); in data set [2] (setting [6]); in the data set on MDA-MB-453 cells (setting [7])) were 23.4 ± 3.13%, 31.2 ± 1.7% and 36.2 ± 1.5%, respectively. The viability at 72 h, 0.02 µM in data set [3] was found to be 39.2 ± 1.6%.

The values are drawn from paper PMC10762718 (RSC Advances, 2024).
